Source: PubChem
Rpn11 block = blocks the human proteasome subunit Rpn11. human 26S proteasome, Ub4-pepOG fluorescence polarization; 20S core pre-blocked with epoxomicin. calls only at 20 µM. 360,000 compounds, 0.59% hits;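 active = inhibition at 20 µM, scaled to each plate's controls, above about 33%, limit read from the data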
TPT1 inhibitor = C. albicans TPT1 enzyme inhibition | inhibition, % at 5 µM | recombinant caTPT1, FP RNA substrate dephosphorylation | AID 1962 | 300,000 compounds, 0.81% hits;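 active = inhibition above the mean of all tested compounds plus 3 SD, set per screening campaign, cut at about 24% in these data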;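 also: plate controls were DMSO alone for no effect and ferristatin control at 100 nM for full effect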
HNF4A DNA FP = change in binding of human HNF4 alpha to DNA; HNF4a-FITC DNA binding, fluorescence polarization, 1 h; 360,000 compounds, 0.3% hits; AID 1224865; activity change, % at 10 µM; in the data active = activity change above about 30%, passing the limit was not always enough
Target sequence (P41235 whole entry, looked up): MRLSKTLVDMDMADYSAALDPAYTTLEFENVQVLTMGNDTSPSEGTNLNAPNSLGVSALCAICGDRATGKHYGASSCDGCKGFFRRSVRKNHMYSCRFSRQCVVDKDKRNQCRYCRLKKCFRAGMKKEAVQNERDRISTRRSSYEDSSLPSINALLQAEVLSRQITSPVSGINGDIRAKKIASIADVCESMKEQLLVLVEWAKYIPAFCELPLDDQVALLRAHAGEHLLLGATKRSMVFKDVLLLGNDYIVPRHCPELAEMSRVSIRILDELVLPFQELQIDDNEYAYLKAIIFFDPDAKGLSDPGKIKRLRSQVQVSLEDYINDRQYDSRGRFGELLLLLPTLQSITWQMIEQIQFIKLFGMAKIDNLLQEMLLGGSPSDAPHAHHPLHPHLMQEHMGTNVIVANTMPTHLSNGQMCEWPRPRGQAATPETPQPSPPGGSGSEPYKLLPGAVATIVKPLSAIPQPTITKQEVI
CSN inh = inhibitors of human CSN-mediated cullin deneddylation. Purified CSN, SCF-Nedd8-OG deneddylation, fluorescence polarization. inhibition, % at 12.5 µM. 360,000 compounds, 0.38% hits;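 active = pattern-corrected inhibition above about 35%, with an unprinted fluorescence ratio check between 0.5 and 1.5, limit read from the data, passing the limit was not always enough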;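 also: 0% = enzyme with substrate and 100% = substrate without enzyme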
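Assay system: purified human Csn5 enzyme expressed in HEK293T cells; Input: 0.24 nM Csn5 enzyme, final concentration; Reagent: 10 nM SCFSkp2-Nedd8OG; Compound dosing: 12.5 µM single point; Times: reaction 90 min, room temperature; Technique: fluorescence polarization readout.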
An asterisk follows results filed as active. Only some compounds are listed: those with a hit (about 1.5% of all), similar ones and a draw of the others.

O=C(CSc1nc2sc3c(c2c(=O)n1-c1ccccc1)CCCC3)N/N=C/c1ccccc1C(=O)O was read as Rpn11 block inactive, TPT1 inhibitor 0.2, HNF4A DNA FP -1.1 and CSN inh 49.8*.
Screening COc1cccc(/C=C2\SC(=S)N(C(Cc3ccccc3)C(=O)O)C2=O)c1 (centres undefined) returned Rpn11 block inactive, TPT1 inhibitor -1.0, HNF4A DNA FP 54.4* and CSN inh -1.2.
O=C(NCc1ccco1)c1cccc2c1C(=O)c1ccc(N3CCCC3)cc1S2(=O)=O was read as HNF4A DNA FP 52.0* and CSN inh 15.7.
For COc1ccc(C(=O)Nc2cccc(C)n2)cc1S(=O)(=O)N1CCCc2ccccc21 the results were Rpn11 block inactive, HNF4A DNA FP 0.6 and CSN inh 6.1.
`CC(=O)c1cccc(S(=O)(=O)N2CCC(C(=O)OC3CCOC3=O)CC2)c1` (centres undefined) gave Rpn11 block inactive, HNF4A DNA FP 0.8 and CSN inh 3.7.
`C=CCNC(=O)c1cccc2c1C(=O)c1ccc(N3CCCC3)cc1S2(=O)=O` gave HNF4A DNA FP 64.8 and CSN inh 35.5*.
`COc1ccc(NC(=O)c2cc([N+](=O)[O-])ccc2N2CCCCC2)cc1` gave Rpn11 block inactive, TPT1 inhibitor -1.9, HNF4A DNA FP 30.7* and CSN inh 2.2.
For O=C1CCCC(=NNC(=O)c2cc3ccccc3cc2O)C1 the results were HNF4A DNA FP 129.1 and CSN inh 72.0*.
CC1(C(=O)NS(=O)(=O)c2cccc(C#N)c2)CCN1C(=O)CC1CC1 (centres undefined) was read as Rpn11 block inactive, HNF4A DNA FP 1.4 and CSN inh -5.8.
Screening COc1ccc2[nH]c(=O)c(CN(C3CCCCC3)C(c3nnnn3Cc3ccco3)C(C)C)cc2c1 (centres undefined) returned TPT1 inhibitor 57.5*, HNF4A DNA FP 54.3* and CSN inh 19.0.
Screening COc1ccc(CN2CCNC(=O)C2CC(=O)NC2CCCC2)c(C)c1C (centres undefined) returned Rpn11 block inactive, TPT1 inhibitor -2.2, HNF4A DNA FP 2.9 and CSN inh -1.0.
`O=C(Nc1ccncc1)c1ccc(S(=O)(=O)Nc2ccccc2)cc1` gave Rpn11 block inactive, TPT1 inhibitor 0.9, HNF4A DNA FP 1.2 and CSN inh -4.5.
Cc1ccc(O)c(NS(=O)(=O)c2cccc3nsnc23)c1 was read as Rpn11 block inactive, TPT1 inhibitor -3.1, HNF4A DNA FP 78.8* and CSN inh -3.5.
`O=C(O)c1ccccc1OCc1nc2ccccc2s1` gave Rpn11 block inactive, TPT1 inhibitor 1.1, HNF4A DNA FP -0.2 and CSN inh 4.1.
For COc1ccc(NC(=O)CSCC(=O)Nc2ccc(S(=O)(=O)N3CCCC3)cc2)cc1 the results were Rpn11 block inactive, TPT1 inhibitor -0.4, HNF4A DNA FP 1.3 and CSN inh 2.4.
`Cc1cc2c(cc1C)NC(CC(=O)NCc1ccccc1)C(=O)N2` (centres undefined) gave Rpn11 block active, TPT1 inhibitor 11.7, HNF4A DNA FP 20.8 and CSN inh 0.6.
`COC(=O)c1c(NC(=O)CC2Nc3cc(C)c(C)cc3NC2=O)sc(C)c1C` (centres undefined) gave Rpn11 block active, TPT1 inhibitor 12.5, HNF4A DNA FP 16.8 and CSN inh -2.0.
`Cc1ccc2nc(/C(C#N)=C\c3cc(O)ccc3[N+](=O)[O-])[nH]c2c1` gave Rpn11 block inactive, TPT1 inhibitor 10.1, HNF4A DNA FP -5.5 and CSN inh -9.6.
`CS(=O)(=O)Nc1cccc(C2=NN(S(C)(=O)=O)C(c3ccc4c(c3)OCO4)C2)c1` (centres undefined) gave Rpn11 block inactive, TPT1 inhibitor 2.8, HNF4A DNA FP 36.3* and CSN inh -3.6.
Screening COc1cc(/C=N/NC(=O)c2cccc([N+](=O)[O-])c2)ccc1OCc1ccccc1 returned Rpn11 block inactive, TPT1 inhibitor 2.9, HNF4A DNA FP 3.9 and CSN inh 1.7.
CCOC(=O)C(Cc1ccccc1)NC(=O)Cn1nnc(-c2ccccc2)n1 (centres undefined) was read as Rpn11 block inactive, TPT1 inhibitor 0.9, HNF4A DNA FP 38.5* and CSN inh -3.8.
CCCN1CCN(CCCNC(=O)c2cc3c(=O)n(C)c4ccccc4c3n2C)CC1 was read as Rpn11 block inactive, TPT1 inhibitor -0.5, HNF4A DNA FP -0.3 and CSN inh -1.6.
`Cc1ccc(-n2cc(C(=O)c3ccc(N4CCN(C)CC4)cc3)nn2)cc1Cl` gave Rpn11 block inactive, TPT1 inhibitor 2.1, HNF4A DNA FP 105.4* and CSN inh -1.5.
`Cc1cc(C)nc(NS(=O)(=O)c2ccc(NC(=O)C3COc4ccccc4O3)cc2)n1` (centres undefined) gave Rpn11 block inactive, TPT1 inhibitor -6.1, HNF4A DNA FP 0.2 and CSN inh 0.3.
CC(C)CN1C(=O)NC(NC(=O)c2ccco2)(C(F)(F)F)C1=O (centres undefined) was read as Rpn11 block inactive, TPT1 inhibitor -2.1, HNF4A DNA FP 38.6* and CSN inh -0.9.
For Cc1ccc(Cn2c(=N)n(CC(=O)c3ccc([N+](=O)[O-])cc3)c3ccccc32)cc1 the results were TPT1 inhibitor 1.9, HNF4A DNA FP 63.6* and CSN inh 42.5*.
For CC(=O)c1sc2nc(-c3ccco3)ccc2c1N the results were Rpn11 block inactive, TPT1 inhibitor 0.7, HNF4A DNA FP -21.9 and CSN inh 36.8.
Screening O=C(NN=C1CCCCCC1)c1cc2ccccc2cc1O returned Rpn11 block inactive, TPT1 inhibitor 15.3, HNF4A DNA FP -5.5 and CSN inh -0.7.
Screening Cc1cc(C)c2c(c1)CC(C)(C)CC2=O returned Rpn11 block inactive, HNF4A DNA FP 56.8* and CSN inh -2.5.
`Cc1c(CC(=O)O)c(=O)oc2c(C)c(OCc3ccc(F)cc3Cl)ccc12` gave Rpn11 block inactive, TPT1 inhibitor -1.3, HNF4A DNA FP 0.5 and CSN inh 53.4*.
Cc1cc(C)c(NC(=O)COc2cccnc2[N+](=O)[O-])c(C)c1 was read as Rpn11 block inactive, HNF4A DNA FP 4.1 and CSN inh -4.4.
Nc1c(C(=O)Nc2ccc(S(=O)(=O)N3CCCC3)cc2)sc2nc3ccc(OC(F)(F)F)cc3cc12 was read as TPT1 inhibitor 17.7, HNF4A DNA FP 42.6* and CSN inh 15.0.
Screening COc1ccc(OC)c(NC(=O)CCC(=O)N(Cc2ccc(OC)c(OC)c2)c2nccs2)c1 returned Rpn11 block inactive, TPT1 inhibitor -4.5, HNF4A DNA FP -3.2 and CSN inh 43.4*.
Screening O=C(c1ccc2ccccc2c1O)N1CCCCC1 returned Rpn11 block inactive, HNF4A DNA FP 2.4 and CSN inh 1.4.
